Compound activity: PubChem BioAssay, several laboratories
The sample as a whole holds a higher share of hits than the screen did.
UPR XBP1 act – activators of adaptive XBP1 UPR arm, primary screen, cell-based, CHO-XBP1 luciferase reporter, luminescence, uHTS; IRE1-XBP1 UPR activation; percent of tunicamycin response, DMSO as zero; activation, % at 20 µM; 330,000 compounds, 0.33% hits; AID 463104, 2010;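 active means versus positive control, 20 µM dose yields 30% or more activation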
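Material – CHO cell line with stable XBP1 luciferase reporter · Buffer or medium – F12 plus 10% FBS · Compound – single point, 20 µM final compound, 1% DMSO · Schedule – 16-18 h cell attachment at 37 °C, then 6 h compound exposure · Signal – Steady-Glo luminescence read · Benchmarks – high control tunicamycin 10 µg/mL final, low control DMSO vehicle only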
CHOP UPR activ – activators of apoptotic CHOP UPR arm, primary screen, cell-based, CHO-CHOP luciferase reporter, luminescence, uHTS; UPR activation; percent of tunicamycin response over DMSO baseline; activation, % at 10 µM; 330,000 compounds, 0.34% hits; AID 449763, 2010;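 active means at 10 µM dose, activation of 40% or more, normalized to positive control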
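System: CHO CHOP reporter cells. Amount: 500 cells per well. Buffer or medium: F12 medium, 10% FBS. Compound dosing: one dose, 10 µM in 0.5% DMSO. Incubation: 6 h compound exposure at 37 °C after overnight seeding. Technique: Steady-Glo luciferase luminescence. Benchmarks: tunicamycin and DMSO controls.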
Bfl-1 A1 inh – caspase 3/7 activation in MEF A1-2A-BIM cells, primary screen, A1 inhibitor project, cell-based, luminescence, HTS | Caspase-Glo 3/7 luminescence, 3 h; percent of clofoctol response, vehicle zero | caspase activation, % (concentration not given with the values) | 330,000 compounds, 0.066% hits | AID 2462, 2010;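 active means over half of replicate activation scores above 10%, or exactly half above 10 with the replicate mean above 10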
CHOP inhibitor – inhibitors of CHOP promoter induction, primary screen, cell-based, unfolded protein response, luciferase reporter; inhibition, % at 10 µM; AID 2732, 2010; 220,000 compounds, 3.8% hits; CHO-K1 CHOP-promoter luciferase, tunicamycin-induced, 15-18 h;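 active means compounds that reduced the stress-induced luciferase reporter signal by more than about 70% of percent inhibition, limit read from the data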
UPR CHOP confirm – activators of apoptotic CHOP UPR arm, confirmation, cell-based, CHO-CHOP luciferase reporter, single concentration; shares compounds with CHOP UPR activ; CHO-CHOP cells, CHOP-luciferase reporter luminescence; percent of tunicamycin response, DMSO as zero; activation, % at 10 µM; 1,000 compounds, 64% hits; AID 463112, 2010; in the data active means activation above about 33%
Each line names hits and unclear results; the compound was inactive in the other large screens (follow-up assays come after a bar, where shown).

COC(=O)c1c(NC(=O)C(Cl)Cl)sc2c1C(C(=O)OC)CC2 (configuration not stated)	CHOP UPR activ 45, CHOP inhibitor 80 | UPR CHOP confirm inactive
C/C(CC1CC2=C(CC1(C)C)C(C)(C)CCC2)=N\NC(N)=S (configuration not stated)	CHOP UPR activ 57 | UPR CHOP confirm inactive
Cc1cccc(C(=O)Nc2ccc(C(=O)/C=C/c3ccncc3)cc2)c1	CHOP UPR activ 49 (no result: CHOP inhibitor) | UPR CHOP confirm inactive
COc1cc(/C=C(\C#N)C(=O)NC2CCCCC2C)ccc1OS(=O)(=O)c1ccc(C)cc1 (configuration not stated)	CHOP UPR activ 76 | UPR CHOP confirm inactive
CCCc1[nH]nc2c1C1(C(=O)N(C(C)C)c3ccccc31)C(C#N)=C(N)O2 (configuration not stated)	none
COc1ccc(-c2ccnc(-c3ccc(O)cc3)n2)cc1	none
CCN(CC)C(=O)COc1ccc(-c2nnc(N3CCCCC3)c3ccccc23)cc1	none
CCc1cccc2c(C(=O)CCl)c[nH]c12	CHOP UPR activ 84 | UPR CHOP confirm 66
COc1ccc(CCNC(=O)c2coc(=O)c(Br)c2)cc1	CHOP UPR activ 116 (no result: CHOP inhibitor) | UPR CHOP confirm 56
CCOC(=O)c1cc2occc2n1CC(=O)N1CCOCC1	none
Brc1ccccc1CN1CCN(Cc2c[nH]c3ccccc23)CC1	CHOP UPR activ 41 (no result: CHOP inhibitor) | UPR CHOP confirm 153
O=S(=O)(NCC(c1ccccc1)N1CCC(O)CC1)c1ccc(Cl)cc1 (configuration not stated)	none (no result: CHOP inhibitor)
Cc1ccc(S(=O)(=O)O/N=C2/CCCc3occc32)cc1	none
CC(=O)Nc1ccc2nc(SCC(=O)NCCOc3ccccc3)sc2c1	none
O=[N+]([O-])c1ccc(Sc2nnnn2-c2ccccc2)nc1	CHOP UPR activ 126 (no result: Bfl-1 A1 inh) | UPR CHOP confirm 101
O=S(=O)(c1ccc(S(=O)(=O)N2CCCC3(CCCCC3)C2)cc1)N1CCCCC1	CHOP UPR activ 52 | UPR CHOP confirm inactive
COC(=O)Oc1ccc(/C=C/C(=O)OC(C)C)cc1OC(=O)OC	CHOP UPR activ 131 | UPR CHOP confirm 61
COc1ccc(-c2c(-c3cc(OC)cc(OC)c3)n(C)c3ccc(-c4ccc(OC)nc4)cc23)cc1	none (no result: CHOP inhibitor)
CC(C)N1CCc2c(sc(NC(=S)NC(=O)c3ccccc3)c2C#N)C1	none
O=C(CCc1ccc(O)c(O)c1)N/N=C/c1ccc2c(c1)OCO2	UPR XBP1 act 34, CHOP UPR activ 49 (no result: CHOP inhibitor) | UPR CHOP confirm inactive
COC(=O)c1ccc(N2CCN(C(=O)C3CC3)CC2)c([N+](=O)[O-])c1	none (no result: CHOP inhibitor)
CCc1cc2c(=O)[nH]c(-c3ccccn3)nc2s1	CHOP UPR activ 290 | UPR CHOP confirm 247
CCCCn1c(O)c(/C=C/C=C/C=Nc2ccccc2)sc1=S	none
Cc1cc(C)n(-c2nc(NC(C)(C)C)nc(NC(C)(C)C)n2)n1	CHOP UPR activ 108, CHOP inhibitor 78 | UPR CHOP confirm 45
O=C(CCN1C(=O)/C(=C/c2cccs2)SC1=S)N1CCCCC1	CHOP UPR activ 40 (no result: CHOP inhibitor) | UPR CHOP confirm inactive
COc1ccc(/C=C/C(=O)c2ccc(C(=O)/C=C/c3ccc(OC)c(OC)c3)cc2)cc1OC	CHOP UPR activ 84 (no result: Bfl-1 A1 inh, CHOP inhibitor) | UPR CHOP confirm 138
CCCCCOc1ccc(N2C(=O)CC(N(O)c3ccccc3)C2=O)cc1 (configuration not stated)	CHOP UPR activ 112 | UPR CHOP confirm 143
Cc1ccc(C(=O)Nc2ccccc2-c2ccccc2)cc1S(=O)(=O)Nc1cccc(C)c1C	none
O=C(c1cccs1)N(C(=O)c1cccs1)c1ccc(Br)cn1	UPR XBP1 act 86, CHOP UPR activ 98 | UPR CHOP confirm 59
O=C(/C=C/c1cccnc1)c1ccc(NC(=O)c2cccc(Br)c2)cc1	CHOP UPR activ 91 | UPR CHOP confirm 197
O=Cc1ccc(O)c2ncccc12	CHOP UPR activ 86 (no result: Bfl-1 A1 inh) | UPR CHOP confirm 89
Cc1cc(=O)oc(C)c1C(=O)OCC(=O)c1ccccc1	none
CCCCN(C)CCn1c(=S)[nH]c2ccc(N3CCOCC3)cc2c1=O	none
COc1ccc(-c2cc3ccccc3oc2=O)cc1NC(=S)NC(=O)c1ccc2c(c1)OCCO2	UPR XBP1 act 198, CHOP UPR activ 87, Bfl-1 A1 inh 26 | UPR CHOP confirm 55
Cc1ccc(N=C(NOCc2ccc(Cl)cc2Cl)c2nonc2N)c(C)c1	none
COc1cc(/C=C2\C(=O)ON=C2c2ccc(Cl)cc2)ccc1O	CHOP UPR activ 180 (no result: CHOP inhibitor) | UPR CHOP confirm 143
Cn1c(=O)c2c(nc(SCCCO)n2Cc2ccccc2Cl)n(C)c1=O	none
COc1ccc(CCNC(=O)c2ccc(Br)cc2)cc1	none (no result: UPR XBP1 act, CHOP UPR activ, CHOP inhibitor)
O=C(/C=C/c1ccco1)NC(=S)Nc1nc(-c2ccc3ccccc3c2)cs1	none
CCc1ccc2nc(N(CCCN(C)C)C(=O)c3ccc(S(=O)(=O)N(C)C4CCCCC4)cc3)sc2c1	UPR XBP1 act 131, CHOP UPR activ 113 (no result: CHOP inhibitor) | UPR CHOP confirm 65
FC(F)(F)C1=Nc2cccc3cccc(c23)N1	CHOP UPR activ 62 (no result: Bfl-1 A1 inh, CHOP inhibitor) | UPR CHOP confirm inactive
Cc1oc2c(O)c(O)ccc2c(=O)c1-c1cnn(-c2ccccc2)c1	CHOP UPR activ 114 | UPR CHOP confirm inactive
O=C(Nc1cccc(N2C(=O)C=CC2=O)c1)c1cccs1	CHOP UPR activ 124 (no result: CHOP inhibitor) | UPR CHOP confirm inactive
COc1ccc(Cn2c(CCC(=O)Nc3ccccc3)nc3cccnc32)cc1	none
COC(=O)/C=c1/s/c(=C(/C#N)C(=O)NCc2ccccc2)n(-c2ccccc2)c1=O	none
Nc1c(C(=O)NCc2ccc(F)cc2)c2nc3ccccc3nc2n1CCCN1CCOCC1	none
O=[N+]([O-])c1cccc(N(CC2CO2)S(=O)(=O)c2ccccc2)c1 (configuration not stated)	none (no result: CHOP inhibitor)
Cc1oc(-c2ccccc2Cl)nc1CN1CCCCC1CO (configuration not stated)	none
CC(NS(=O)(=O)c1cccc(Cl)c1)C(=O)Nc1ccc(-c2nc3ccccc3s2)cc1 (configuration not stated)	none
CCCCOc1ccc(N2C(=O)CC(N(O)c3ccccc3)C2=O)cc1 (configuration not stated)	CHOP UPR activ 146 | UPR CHOP confirm 165
O=C(N/N=C(\c1ccccc1)c1ccccn1)c1cccc([N+](=O)[O-])c1	CHOP UPR activ 136 | UPR CHOP confirm 319
Oc1c(C(c2ccccn2)N2CCC(Cc3ccccc3)CC2)cc(Cl)c2cccnc12 (configuration not stated)	CHOP UPR activ 43 | UPR CHOP confirm 74
CCN(CC)Cc1c(O)ccc2c1O/C(=C\C=C\c1ccccc1)C2=O	CHOP UPR activ 69 | UPR CHOP confirm inactive
CCCc1nc2ccccc2c(C(=O)OCC(=O)Nc2ccc(S(=O)(=O)N3CCOCC3)cc2)c1CC	none
Oc1c(C(c2ccccc2)N2CCc3ccccc3C2)sc2ncnn12 (configuration not stated)	none
COc1ccc(C(=O)Nc2ccccc2C(=O)N/N=C/c2ccccn2)cc1OC	CHOP UPR activ 101 | UPR CHOP confirm 100
Cc1cccc(C(=O)Nc2ccc(C(=O)/C=C/c3cccnc3)cc2)c1	none (no result: UPR XBP1 act, CHOP UPR activ)
